Active and inactive are the calls of the source. The calls are words filed in the database; no cut-off is given here.
These molecules were tested against T1, D(1A) dopamine receptor (Homo sapiens, UniProt P21728) (assay: Inhibition of [3H]SCH23390 binding to dopamine D1 receptor (unknown origin) expressed in human HEK293 cells at 10 uM by liquid scintillation counter relative to control). Details: not given.
Format: cell-based
Outline: (§1)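 Stably transfected HEK293T D1 membranes, […], duplicate incubation 50 min at 30 °C with [3H]SCH23390 in 50 mM Tris, 4 mM MgCl2, pH 7.4. Nonspecific binding with 10 μM SCH23390. GF/B filtration, scintillation counting.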

T1 sequence (P21728 whole entry): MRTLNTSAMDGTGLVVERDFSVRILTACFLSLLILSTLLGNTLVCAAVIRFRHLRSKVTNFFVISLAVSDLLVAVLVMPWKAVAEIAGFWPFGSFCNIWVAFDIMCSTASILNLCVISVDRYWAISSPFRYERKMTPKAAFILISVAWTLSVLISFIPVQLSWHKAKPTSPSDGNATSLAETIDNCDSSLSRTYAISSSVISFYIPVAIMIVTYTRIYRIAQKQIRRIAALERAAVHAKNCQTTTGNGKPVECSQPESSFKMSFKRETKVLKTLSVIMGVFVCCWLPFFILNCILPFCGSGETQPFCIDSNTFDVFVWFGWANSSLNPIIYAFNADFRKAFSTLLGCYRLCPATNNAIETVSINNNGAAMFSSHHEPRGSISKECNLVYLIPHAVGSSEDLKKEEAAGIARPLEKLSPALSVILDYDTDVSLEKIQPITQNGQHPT

| inhibition [%] | SMILES |
| --- | --- |
| 99.7 | COc1c(O)ccc2c1CN1CCc3cc4c(cc3[C@@H]1C2)OCO4 |

What follows are molecules tested against T2, D(2) dopamine receptor (Homo sapiens, UniProt P14416) (assay: Displacement of [3H]spiperone from dopamine D2 receptor (unknown origin) expressed in human HEK293 cells by liquid scintillation counter). Details: not given.
T2 sequence (P14416 whole entry): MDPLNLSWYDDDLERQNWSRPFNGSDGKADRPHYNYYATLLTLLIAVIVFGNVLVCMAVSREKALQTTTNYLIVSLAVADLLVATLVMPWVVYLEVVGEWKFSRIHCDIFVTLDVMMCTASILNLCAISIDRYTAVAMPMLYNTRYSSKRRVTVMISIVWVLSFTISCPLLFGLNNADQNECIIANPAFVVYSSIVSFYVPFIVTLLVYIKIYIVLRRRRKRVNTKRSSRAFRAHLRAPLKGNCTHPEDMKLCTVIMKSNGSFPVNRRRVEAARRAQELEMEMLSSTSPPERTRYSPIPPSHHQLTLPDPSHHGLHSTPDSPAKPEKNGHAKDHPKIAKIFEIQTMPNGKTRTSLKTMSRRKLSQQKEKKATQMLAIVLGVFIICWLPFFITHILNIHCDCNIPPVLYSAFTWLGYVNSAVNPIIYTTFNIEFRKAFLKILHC
Format: cell-based

| Ki [µM] | SMILES |
| --- | --- |
| 0.145 | COc1c(O)ccc2c1CN1CCc3cc4c(cc3[C@@H]1C2)OCO4 |

These molecules were tested against T3, 5-hydroxytryptamine receptor 1A (Homo sapiens, UniProt P08908) (assay: Displacement of [3H]8-OH-DPAT from 5-HT1A receptor (unknown origin) expressed in HEK293 cells by liquid scintillation counter). Details: not given.
T3 sequence (P08908 whole entry): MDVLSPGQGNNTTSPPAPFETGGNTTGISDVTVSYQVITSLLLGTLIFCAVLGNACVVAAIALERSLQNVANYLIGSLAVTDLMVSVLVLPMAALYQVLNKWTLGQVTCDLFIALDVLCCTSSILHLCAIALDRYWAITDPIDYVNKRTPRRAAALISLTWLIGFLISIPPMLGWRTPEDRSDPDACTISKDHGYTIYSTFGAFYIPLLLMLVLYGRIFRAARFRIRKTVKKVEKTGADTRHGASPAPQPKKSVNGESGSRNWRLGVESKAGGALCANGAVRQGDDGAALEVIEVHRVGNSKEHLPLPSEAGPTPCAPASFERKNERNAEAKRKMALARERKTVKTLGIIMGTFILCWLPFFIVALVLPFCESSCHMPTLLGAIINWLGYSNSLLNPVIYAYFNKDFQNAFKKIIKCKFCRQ
Format: cell-based

| Ki [µM] | SMILES |
| --- | --- |
| 0.908 | COc1c(O)ccc2c1CN1CCc3cc4c(cc3[C@@H]1C2)OCO4 |

Each molecule was assayed against T1, D(1A) dopamine receptor (assay: Agonist activity at dopamine D1 receptor (unknown origin) expressed in HEK293 cells assessed as stimulation of [35S]GTPgammaS binding by scintillation proximity assay). Details: not given.
Format: functional, cell-based

| EC50 [µM] | SMILES |
| --- | --- |
| 16 | COc1c(O)ccc2c1CN1CCc3cc4c(cc3[C@@H]1C2)OCO4 |

These molecules were tested on Rattus norvegicus (assay: Effect on baseline startle reactivity in Sprague-Dawley rat schizophrenia model at 5 mg/kg, ip administered 10 mins prior testing monitored for 5 mins). Details: in vivo.
Format: ADME, organism-based
Design: dose 5 mg/kg, route intraperitoneal
Outline: (§2)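 Male Sprague-Dawley rats were pretreated ip with saline or compound 10 min before PCP (5 mg/kg, ip). Acoustic startle was tested 5 min after PCP, following 3 min acclimation: 40 ms, 120 dB pulse with prepulse trials, 74 dB background, 15–25 s intertrial interval, session about 20 min. %PPI = [1 − (prepulse+pulse)/(pulse alone)]×100. Startle = mean of pulse-alone trials, first 3 excluded.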

| SMILES | Activity |
| --- | --- |
| COc1c(O)ccc2c1CN1CCc3cc4c(cc3[C@@H]1C2)OCO4 | Non-toxic |

The molecules below were run on Rattus norvegicus (assay: Antipsychotic activity in Sprague-Dawley rat schizophrenia model assessed as inhibition of PCP-induced prepulse inhibition at 10 mg/kg, ip administered 10 mins prior testing monitored for 5 mins). Details: not given.
Format: functional, organism-based
Design: dose 10 mg/kg
Outline: as §2

| SMILES | inhibition |
| --- | --- |
| COc1c(O)ccc2c1CN1CCc3cc4c(cc3[C@@H]1C2)OCO4 | Active |

What follows are molecules tested on Rattus norvegicus (assay: Antipsychotic activity in Sprague-Dawley rat schizophrenia model assessed as inhibition of PCP-induced prepulse inhibition at 5 mg/kg, ip administered 10 mins prior testing monitored for 5 mins). Details: not given.
Format: functional, organism-based
Design: dose 5 mg/kg
Outline: as §2

| SMILES | inhibition |
| --- | --- |
| COc1c(O)ccc2c1CN1CCc3cc4c(cc3[C@@H]1C2)OCO4 | Active |

Each molecule was assayed on Rattus norvegicus (assay: Antipsychotic activity in Sprague-Dawley rat schizophrenia model assessed as inhibition of PCP-induced hyperlocomotion at 10 mg/kg, ip administered 10 mins prior testing […]). Details: not given.
Format: functional, organism-based
Design: dose 10 mg/kg

| SMILES | inhibition |
| --- | --- |
| COc1c(O)ccc2c1CN1CCc3cc4c(cc3[C@@H]1C2)OCO4 | Active |

These molecules were tested against T4, 5-hydroxytryptamine receptor 1A (Homo sapiens) (UniProt P08908) (assay: Inhibition of [3H]8-OH-DPAT binding to 5-HT1A receptor (unknown origin) expressed in HEK293 cells at 10 uM by liquid scintillation counter relative to control). Details: not given.
T4 sequence (whole entry): T3 sequence (P08908 whole entry)
Format: cell-based
Outline: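 Membranes of HEK293T stably transfected with 5-HT1A, […], incubated in duplicate 50 min at 30 °C with [3H]8-OH-DPAT in 50 mM Tris, 4 mM MgCl2, pH 7.4. Nonspecific binding with 10 μM WAY100635. Filtration on GF/B, cold Tris/EDTA wash, scintillation counting.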

| inhibition [%] | SMILES |
| --- | --- |
| 95.7 | COc1c(O)ccc2c1CN1CCc3cc4c(cc3[C@@H]1C2)OCO4 |

What follows are molecules tested on Rattus norvegicus (assay: Antipsychotic activity in ip dosed Sprague-Dawley rat schizophrenia model assessed as inhibition of PCP-induced hyperlocomotion administered 10 mins prior testing monitored for 5 mins). Details: not given.
Format: functional, organism-based
Outline: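 Male Sprague-Dawley rats (230–280 g) given saline or compound ip 10 min before PCP 5 mg/kg. Starting 5 min after PCP, rats were video-tracked in a 40×40×45 cm open field for 30 min. Total distance recorded; n = 6–12 per group; one-way ANOVA with Tamhane post hoc test.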

| SMILES | inhibition |
| --- | --- |
| COc1c(O)ccc2c1CN1CCc3cc4c(cc3[C@@H]1C2)OCO4 | Dose-dependent effect |

Each molecule was assayed against T2, D(2) dopamine receptor. Details: HEK293, at 10 µM.

| inhibition [%] | SMILES |
| --- | --- |
| 92.8 | COc1c(O)ccc2c1CN1CCc3cc4c(cc3[C@@H]1C2)OCO4 |

What follows are molecules tested against T1, D(1A) dopamine receptor (assay: Displacement of [3H]SCH23390 from dopamine D1 receptor (unknown origin) expressed in human HEK293 cells by liquid scintillation counter). Details: not given.
Format: cell-based
Outline: as §1

| Ki [µM] | SMILES |
| --- | --- |
| 0.0063 | COc1c(O)ccc2c1CN1CCc3cc4c(cc3[C@@H]1C2)OCO4 |

The molecules below were run against T2, D(2) dopamine receptor. Details: not given.

| IC50 [µM] | SMILES |
| --- | --- |
| 1 | COc1c(O)ccc2c1CN1CCc3cc4c(cc3[C@@H]1C2)OCO4 |

These molecules were tested against T1, D(1A) dopamine receptor (assay: Antagonist activity at dopamine D1 receptor (unknown origin) expressed in HEK293 cells assessed as inhibition of [35S]GTPgammaS binding by scintillation proximity assay). Details: not given.
Format: functional, cell-based

| IC50 [µM] | SMILES |
| --- | --- |
| 17.4 | COc1c(O)ccc2c1CN1CCc3cc4c(cc3[C@@H]1C2)OCO4 |

Each molecule was assayed against 5-hydroxytryptamine receptor 2A (Homo sapiens, UniProt P28223) (assay: Inhibition of [3H]Ketanserin binding to 5-HT2A receptor (unknown origin) expressed in HEK293 cells at 10 uM by liquid scintillation counter relative to control). Details: not given.
Sequence of 5-hydroxytryptamine receptor 2A (P28223 whole entry): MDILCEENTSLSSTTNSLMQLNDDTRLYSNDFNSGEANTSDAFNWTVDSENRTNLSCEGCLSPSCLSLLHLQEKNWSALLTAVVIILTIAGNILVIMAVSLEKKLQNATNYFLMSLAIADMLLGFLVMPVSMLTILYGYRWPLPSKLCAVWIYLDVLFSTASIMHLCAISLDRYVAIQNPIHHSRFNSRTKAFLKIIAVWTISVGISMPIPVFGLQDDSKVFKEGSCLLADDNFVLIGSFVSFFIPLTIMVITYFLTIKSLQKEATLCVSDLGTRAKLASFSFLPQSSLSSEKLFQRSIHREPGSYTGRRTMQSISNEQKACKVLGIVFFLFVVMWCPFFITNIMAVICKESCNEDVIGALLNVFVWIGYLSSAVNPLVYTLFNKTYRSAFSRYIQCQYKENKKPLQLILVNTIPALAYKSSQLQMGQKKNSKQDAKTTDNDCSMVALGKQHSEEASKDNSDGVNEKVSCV
Format: cell-based
Outline: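 Membranes of HEK293T stably transfected with 5-HT2A, […], incubated in duplicate 15 min at 37 °C with [3H]ketanserin in 50 mM Tris, 4 mM MgCl2, pH 7.4. […] GF/B filtration, cold wash, scintillation counting.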

| inhibition [%] | SMILES |
| --- | --- |
| 73.6 | COc1c(O)ccc2c1CN1CCc3cc4c(cc3[C@@H]1C2)OCO4 |

What follows are molecules tested on Rattus norvegicus (assay: Antipsychotic activity in Sprague-Dawley rat schizophrenia model assessed as effect on 120 db noise-induced absolute acoustic startle responses at 5 mg/kg, ip administered 10 mins prior testing monitored for 5 mins). Details: not given.
Format: functional, organism-based
Design: dose 5 mg/kg
Outline: as §2

| SMILES | Activity |
| --- | --- |
| COc1c(O)ccc2c1CN1CCc3cc4c(cc3[C@@H]1C2)OCO4 | inactive |

These molecules were tested against T4, 5-hydroxytryptamine receptor 1A (Homo sapiens) (assay: (§3) Agonist activity at 5-HT1A receptor (unknown origin) expressed in HEK293 cells assessed as […] of [35S]GTPgammaS binding by scintillation proximity assay). Details: not given.
Format: functional, cell-based

| Emax [%] | SMILES |
| --- | --- |
| 80.7 | COc1c(O)ccc2c1CN1CCc3cc4c(cc3[C@@H]1C2)OCO4 |

The molecules below were run against T3, 5-hydroxytryptamine receptor 1A (assay: as §3). Details: not given.
Format: functional, cell-based

| EC50 [µM] | SMILES |
| --- | --- |
| 13.5 | COc1c(O)ccc2c1CN1CCc3cc4c(cc3[C@@H]1C2)OCO4 |

Reference: ChEMBL document CHEMBL2331343 (Bioorg Med Chem, 2013)
